Measured values as given in ChEMBL document CHEMBL2203085, “Modification of a promiscuous inhibitor shifts the inhibition from γ-secretase to FLT-3” (Bioorg Med Chem Lett, 2012).

Experiments:
H4 [1] = test: Cytotoxicity against human H4 cells at 40 uM; type: cell-based; conditions: h4, 40 µM
In short: (§1)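 H4 APP#9 cells were used for cell-based toxicity testing, and toxicity was scored as yes or no at each concentration tested.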

Gamma-secretase = test: Inhibition of gamma secretase in human H4 cells expressing APP695 assessed as inhibition of Abeta42 production after 20 to 24 hrs by liquid phase electrochemiluminescence assay; type: cell-based
In short: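 Aβ42 generation in H4 APP#9 cells was quantified by a previously described liquid-phase electrochemiluminescence (LPECL) assay of the Aβ42 isoform as the read-out of γ-secretase inhibition.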

H4 [2] = test: Cytotoxicity against human H4 cells at 10 uM; type: cell-based; conditions: h4, 10 µM; in short: as §1
[3] = biological target: Cyclin-dependent kinase 2/cyclin A (Homo sapiens) (UniProt P24941+P20248+P78396); test: Inhibition of human recombinant CDK2/cyclin A using Ulight-CFFKNIVTPRTPPPSQGK-amide as substrate assessed as residual activity at 1 uM after 30 mins relative to staurosporine; type: protein-complex assay
In short: (§2)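 Part of a 50-kinase panel screen at a single concentration. Residual activity is given as percent of control specific activity, calculated as (measured specific activity/control specific activity) × 100, with staurosporine as the control. The kinase-specific details are in the supplementary data.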

[4] = biological target: Protein kinase C beta type (Homo sapiens) (UniProt P05771); test: Inhibition of human recombinant PKCbeta2 using CKRREILSRRPSYRK as substrate assessed as residual activity at 1 uM after 15 mins relative to staurosporine; in short: as §2
Chain of Protein kinase C beta type (Homo sapiens) (P05771 2-671 limits assumed): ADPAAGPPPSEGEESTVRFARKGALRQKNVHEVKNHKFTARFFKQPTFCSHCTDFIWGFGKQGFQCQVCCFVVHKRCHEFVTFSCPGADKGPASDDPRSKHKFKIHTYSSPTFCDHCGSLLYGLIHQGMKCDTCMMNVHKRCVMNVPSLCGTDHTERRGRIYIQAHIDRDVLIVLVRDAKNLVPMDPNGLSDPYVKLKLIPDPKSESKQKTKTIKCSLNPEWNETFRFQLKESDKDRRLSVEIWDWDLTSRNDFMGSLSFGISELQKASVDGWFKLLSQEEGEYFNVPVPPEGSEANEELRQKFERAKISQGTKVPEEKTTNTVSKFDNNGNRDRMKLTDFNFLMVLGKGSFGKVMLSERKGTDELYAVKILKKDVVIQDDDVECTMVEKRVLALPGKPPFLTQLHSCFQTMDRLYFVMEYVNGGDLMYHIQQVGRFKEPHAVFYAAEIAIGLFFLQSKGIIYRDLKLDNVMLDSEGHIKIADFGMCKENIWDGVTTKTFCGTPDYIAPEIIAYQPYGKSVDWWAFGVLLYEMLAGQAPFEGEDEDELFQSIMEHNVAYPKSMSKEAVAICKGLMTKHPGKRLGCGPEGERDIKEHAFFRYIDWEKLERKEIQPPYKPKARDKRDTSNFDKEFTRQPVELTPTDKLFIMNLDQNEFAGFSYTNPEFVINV

[5] = biological target: Hepatocyte growth factor receptor (Homo sapiens) (UniProt P08581); test: Inhibition of human recombinant cMET expressed in insect cells using Ulight-CAGAGAIETDKEYYTVKD as substrate assessed as residual activity at 1 uM after 60 mins relative to staurosporine
Chain of Hepatocyte growth factor receptor (Homo sapiens) (P08581 whole entry): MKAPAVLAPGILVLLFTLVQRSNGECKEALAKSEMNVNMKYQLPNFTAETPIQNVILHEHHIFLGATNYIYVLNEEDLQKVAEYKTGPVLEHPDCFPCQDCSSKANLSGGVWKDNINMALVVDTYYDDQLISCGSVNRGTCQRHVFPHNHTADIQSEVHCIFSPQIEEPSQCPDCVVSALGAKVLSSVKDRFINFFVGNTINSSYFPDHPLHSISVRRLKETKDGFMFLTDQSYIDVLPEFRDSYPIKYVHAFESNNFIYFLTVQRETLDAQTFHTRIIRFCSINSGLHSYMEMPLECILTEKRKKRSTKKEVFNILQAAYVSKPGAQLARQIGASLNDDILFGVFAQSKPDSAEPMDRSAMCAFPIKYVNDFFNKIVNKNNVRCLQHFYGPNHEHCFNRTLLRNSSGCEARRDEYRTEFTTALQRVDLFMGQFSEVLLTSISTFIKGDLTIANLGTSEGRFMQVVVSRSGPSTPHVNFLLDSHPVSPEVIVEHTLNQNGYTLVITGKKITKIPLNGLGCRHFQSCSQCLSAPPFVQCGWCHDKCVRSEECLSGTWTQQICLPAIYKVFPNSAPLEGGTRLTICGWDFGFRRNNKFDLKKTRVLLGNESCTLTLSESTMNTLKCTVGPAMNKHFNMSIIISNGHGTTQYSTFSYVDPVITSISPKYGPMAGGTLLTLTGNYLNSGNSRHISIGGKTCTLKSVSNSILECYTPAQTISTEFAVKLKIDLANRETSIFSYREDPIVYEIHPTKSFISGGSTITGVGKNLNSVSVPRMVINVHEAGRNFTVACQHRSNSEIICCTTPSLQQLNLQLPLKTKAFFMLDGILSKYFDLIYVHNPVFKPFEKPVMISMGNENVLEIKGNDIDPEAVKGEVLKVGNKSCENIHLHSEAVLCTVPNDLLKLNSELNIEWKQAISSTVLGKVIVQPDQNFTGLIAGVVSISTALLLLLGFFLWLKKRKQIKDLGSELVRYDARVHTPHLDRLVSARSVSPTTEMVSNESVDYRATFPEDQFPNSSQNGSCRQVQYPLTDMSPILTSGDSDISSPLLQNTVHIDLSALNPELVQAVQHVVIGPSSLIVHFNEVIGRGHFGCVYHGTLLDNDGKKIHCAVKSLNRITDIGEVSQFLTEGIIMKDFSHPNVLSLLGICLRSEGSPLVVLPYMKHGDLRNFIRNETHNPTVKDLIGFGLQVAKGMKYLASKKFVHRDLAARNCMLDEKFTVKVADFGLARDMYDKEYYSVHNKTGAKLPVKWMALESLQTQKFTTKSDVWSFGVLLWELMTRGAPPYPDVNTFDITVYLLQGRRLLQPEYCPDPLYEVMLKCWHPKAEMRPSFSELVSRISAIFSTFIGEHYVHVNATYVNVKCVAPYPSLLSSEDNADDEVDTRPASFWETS
In short: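 Single-point kinase-panel screen at 1 µM test concentration. Specific activity was measured and expressed as percent of the staurosporine control, calculated as (measured specific activity / control specific activity) × 100.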

[6] = biological target: Dual specificity mitogen-activated protein kinase kinase 6 (Homo sapiens) (UniProt P52564); test: Inhibition of human recombinant MKK6 using inactive p38alpha as substrate assessed as residual activity at 1 uM after 10 mins relative to staurosporine; in short: as §2
Chain of Dual specificity mitogen-activated protein kinase kinase 6 (Homo sapiens) (P52564 whole entry): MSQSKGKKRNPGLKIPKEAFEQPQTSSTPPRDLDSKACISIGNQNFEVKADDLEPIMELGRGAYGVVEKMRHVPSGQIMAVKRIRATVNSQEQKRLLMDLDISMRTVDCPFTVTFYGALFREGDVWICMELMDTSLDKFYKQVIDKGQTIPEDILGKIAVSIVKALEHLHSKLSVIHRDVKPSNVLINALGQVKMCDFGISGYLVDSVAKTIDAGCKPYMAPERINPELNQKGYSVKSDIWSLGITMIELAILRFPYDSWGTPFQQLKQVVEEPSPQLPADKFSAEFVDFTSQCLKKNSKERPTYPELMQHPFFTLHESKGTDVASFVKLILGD

[7] = biological target: Inhibitor of nuclear factor kappa-B kinase subunit alpha (Homo sapiens) (UniProt O15111); test: Inhibition of human recombinant IKKalpha expressed in Sf21 cells using + Ulight-IkappaB-alpha as substrate assessed as residual activity at 1 uM after 30 mins relative to staurosporine; in short: as §2
[8] = biological target: Epidermal growth factor receptor (Homo sapiens) (UniProt P00533); test: Inhibition of human recombinant EGFR expressed in insect cells using Ulight-CAGAGAIETDKEYYTVKD as substrate assessed as residual activity at 1 uM after 15 mins relative to staurosporine; in short: as §2
[9] = biological target: Receptor-type tyrosine-protein kinase FLT3 (Homo sapiens) (UniProt P36888); test: Inhibition of human recombinant FLT3 expressed in insect cells using Ulight-CAGAGAIETDKEYYTVKD as substrate assessed as residual activity at 1 uM after 90 mins relative to staurosporine; in short: as §2
[10] = biological target: Serine/threonine-protein kinase Chk1 (Homo sapiens) (UniProt O14757); test: Inhibition of human recombinant CHK1 expressed in insect cells using CKRREILSRRPSYRK as substrate assessed as residual activity at 1 uM after 30 mins relative to staurosporine; in short: as §2
Chain of Serine/threonine-protein kinase Chk1 (Homo sapiens) (O14757 whole entry): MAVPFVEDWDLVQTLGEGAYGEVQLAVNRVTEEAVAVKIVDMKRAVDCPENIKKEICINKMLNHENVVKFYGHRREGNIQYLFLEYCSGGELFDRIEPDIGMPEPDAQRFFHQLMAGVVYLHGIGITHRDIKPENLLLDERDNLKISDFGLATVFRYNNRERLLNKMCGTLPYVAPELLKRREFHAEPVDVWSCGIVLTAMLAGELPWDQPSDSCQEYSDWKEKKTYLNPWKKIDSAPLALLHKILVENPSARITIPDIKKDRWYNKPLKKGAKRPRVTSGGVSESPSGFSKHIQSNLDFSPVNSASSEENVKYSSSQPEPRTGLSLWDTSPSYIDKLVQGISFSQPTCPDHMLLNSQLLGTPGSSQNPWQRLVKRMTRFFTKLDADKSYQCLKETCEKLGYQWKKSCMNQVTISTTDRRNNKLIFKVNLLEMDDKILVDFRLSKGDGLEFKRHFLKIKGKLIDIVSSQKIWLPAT

[11] = biological target: Fibroblast growth factor receptor 2 (Homo sapiens) (UniProt P21802); test: Inhibition of human recombinant FGFR2 using Ulight-CAGAGAIETDKEYYTVKD as substrate assessed as residual activity at 1 uM after 15 mins relative to staurosporine; in short: as §2
Homo sapiens = species on record: Homo sapiens; test: Inhibition of human recombinant PKA expressed in Escherichia coli using Ulight-RRRSLLE as substrate assessed as residual activity at 1 uM after 10 mins relative to staurosporine; in short: as §2
[12] = biological target: 3-phosphoinositide-dependent protein kinase 1 (Homo sapiens) (UniProt O15530); test: Inhibition of human recombinant PDK1 expressed in insect cells using Ulight-FLGFTYVAP as substrate assessed as residual activity at 1 uM after 90 mins relative to staurosporine; in short: as §2
[13] = biological target: Serine/threonine-protein kinase MARK1 (Homo sapiens) (UniProt Q9P0L2); test: Inhibition of human recombinant MARK1 using Ulight-RRRSLLE as substrate assessed as residual activity at 1 uM after 30 mins relative to staurosporine; in short: as §2
[14] = biological target: Tyrosine-protein kinase JAK3 (Homo sapiens) (UniProt P52333); test: Inhibition of human recombinant JAK3 using Ulight-CAGAGAIETDKEYYTVKD as substrate assessed as residual activity at 1 uM after 60 mins relative to staurosporine; in short: as §2
[15] = biological target: Mitogen-activated protein kinase 1 (Homo sapiens) (UniProt P28482); test: Inhibition of human recombinant ERK2 expressed in Escherichia coli using Ulight-CFFKNIVTPRTPPPSQGK-amide as substrate assessed as residual activity at 1 uM after 15 mins relative to staurosporine; in short: as §2
Chain of Mitogen-activated protein kinase 1 (Homo sapiens) (P28482 whole entry): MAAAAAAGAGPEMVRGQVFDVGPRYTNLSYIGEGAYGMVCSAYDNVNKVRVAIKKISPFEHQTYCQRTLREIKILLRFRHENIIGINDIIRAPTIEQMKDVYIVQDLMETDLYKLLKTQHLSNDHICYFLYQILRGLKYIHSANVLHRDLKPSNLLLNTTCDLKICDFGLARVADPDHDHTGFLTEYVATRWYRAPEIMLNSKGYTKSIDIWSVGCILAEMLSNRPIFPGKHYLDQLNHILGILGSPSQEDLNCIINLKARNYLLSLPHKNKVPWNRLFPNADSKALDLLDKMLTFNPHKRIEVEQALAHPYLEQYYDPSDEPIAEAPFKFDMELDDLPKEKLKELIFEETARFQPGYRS

[16] = biological target: Glycogen synthase kinase-3 beta (Homo sapiens) (UniProt P49841); test: Inhibition of human recombinant GSK3beta using Ulight-CFFKNIVTPRTPPPSQGK-amide as substrate assessed as residual activity at 1 uM after 90 mins relative to staurosporine; in short: as §2
[17] = biological target: Serine/threonine-protein kinase PLK1 (Homo sapiens) (UniProt P53350); test: Inhibition of human recombinant PLK1 using Ulight-FLGFTYVAP as substrate assessed as residual activity at 1 uM after 60 mins relative to staurosporine; in short: as §2
H4 [18] = test: Selectivity ratio of IC50 for gamma secretase in human H4 cells to IC50 for human recombinant FLT3; type: cell-based
Danio rerio = species on record: Danio rerio; test: Toxicity against zebra fish embryo assessed as developmental delay at 20 uM incubated from 4 hrs to 48 hrs post fertilization by microscopic analysis; type: organism-based; conditions: zebrafish, in vivo
In short: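 Zebrafish embryos were collected and kept in E2 medium at 28 °C. Compound was added at 4–5 hpf at 5 or 20 µM alongside untreated controls. Phenotypes were compared with controls at 48 hpf.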

[19] = biological target: Serine/threonine-protein kinase Nek2 (Homo sapiens) (UniProt P51955); test: Inhibition of human recombinant NEK2 expressed in insect cells using Ulight-FLGFTYVAP as substrate assessed as residual activity at 1 uM after 60 mins relative to staurosporine; in short: as §2
[20] = biological target: Serine/threonine-protein kinase Sgk1 (Homo sapiens) (UniProt O00141); test: Inhibition of human recombinant SGK1 using Ulight-RRRSLLE as substrate assessed as residual activity at 1 uM after 30 mins relative to staurosporine; in short: as §2
[21] = biological target: Serine/threonine-protein kinase 26 (Homo sapiens) (UniProt Q9P289); test: Inhibition of human recombinant MST4 using Ulight-TM- PKC as substrate assessed as residual activity at 1 uM after 30 mins relative to staurosporine; in short: as §2
Chain of Serine/threonine-protein kinase 26 (Homo sapiens) (Q9P289 2-416 limits assumed): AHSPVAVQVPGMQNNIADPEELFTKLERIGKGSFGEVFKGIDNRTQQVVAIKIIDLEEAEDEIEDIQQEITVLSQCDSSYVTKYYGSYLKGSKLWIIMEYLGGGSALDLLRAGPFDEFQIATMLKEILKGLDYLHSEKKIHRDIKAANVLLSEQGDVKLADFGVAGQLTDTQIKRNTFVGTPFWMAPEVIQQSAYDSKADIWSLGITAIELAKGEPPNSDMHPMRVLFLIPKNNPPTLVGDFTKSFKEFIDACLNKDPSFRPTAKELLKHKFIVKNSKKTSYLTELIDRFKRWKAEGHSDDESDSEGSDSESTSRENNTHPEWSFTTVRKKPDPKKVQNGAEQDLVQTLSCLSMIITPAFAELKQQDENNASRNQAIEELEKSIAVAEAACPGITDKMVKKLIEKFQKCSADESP

[22] = biological target: Fibroblast growth factor receptor 3 (Homo sapiens) (UniProt P22607); test: Inhibition of human recombinant FGFR3 using Ulight-CAGAGAIETDKEYYTVKD as substrate assessed as residual activity at 1 uM after 90 mins relative to staurosporine; in short: as §2
[23] = biological target: Glycogen synthase kinase-3 alpha (Homo sapiens) (UniProt P49840); test: Inhibition of human recombinant GSK3alpha using Ulight-CFFKNIVTPRTPPPSQGK-amide as substrate assessed as residual activity at 1 uM after 60 mins relative to staurosporine; in short: as §2
Chain of Glycogen synthase kinase-3 alpha (Homo sapiens) (P49840 2-483 limits assumed): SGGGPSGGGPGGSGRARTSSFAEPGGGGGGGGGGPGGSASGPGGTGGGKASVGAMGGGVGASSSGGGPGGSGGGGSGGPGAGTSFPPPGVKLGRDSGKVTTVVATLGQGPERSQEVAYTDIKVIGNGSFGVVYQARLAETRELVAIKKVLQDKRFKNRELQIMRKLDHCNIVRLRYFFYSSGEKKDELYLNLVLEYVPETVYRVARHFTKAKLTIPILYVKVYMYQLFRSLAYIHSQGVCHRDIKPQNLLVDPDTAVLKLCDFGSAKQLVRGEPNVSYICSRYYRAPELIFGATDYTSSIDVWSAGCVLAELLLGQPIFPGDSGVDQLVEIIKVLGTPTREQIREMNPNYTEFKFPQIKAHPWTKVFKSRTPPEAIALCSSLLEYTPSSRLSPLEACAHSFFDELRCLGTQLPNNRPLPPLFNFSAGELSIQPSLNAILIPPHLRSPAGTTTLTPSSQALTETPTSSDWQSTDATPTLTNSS

[24] = biological target: Aurora kinase A (Homo sapiens) (UniProt O14965); test: Inhibition of human recombinant Aurora A expressed in Sf21 cells using Ulight-RRRSLLE as substrate assessed as residual activity at 1 uM after 15 mins relative to staurosporine; in short: as §2
Chain of Aurora kinase A (Homo sapiens) (O14965 whole entry): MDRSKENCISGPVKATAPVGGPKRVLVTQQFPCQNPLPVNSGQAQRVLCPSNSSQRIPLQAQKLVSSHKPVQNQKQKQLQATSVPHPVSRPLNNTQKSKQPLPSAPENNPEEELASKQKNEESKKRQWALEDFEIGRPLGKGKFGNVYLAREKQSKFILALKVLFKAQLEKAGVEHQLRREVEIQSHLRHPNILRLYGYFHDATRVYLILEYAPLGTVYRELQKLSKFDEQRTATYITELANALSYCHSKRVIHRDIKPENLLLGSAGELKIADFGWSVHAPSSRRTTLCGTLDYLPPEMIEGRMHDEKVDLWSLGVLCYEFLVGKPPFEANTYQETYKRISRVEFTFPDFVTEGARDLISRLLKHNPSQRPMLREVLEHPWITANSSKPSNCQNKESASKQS

[25] = biological target: RAC-alpha serine/threonine-protein kinase (Homo sapiens) (UniProt P31749); test: Inhibition of human recombinant AKT1 expressed in insect cells using CKRREILSRRPSYRK as substrate assessed as residual activity at 1 uM after 60 mins relative to staurosporine; in short: as §2
Chain of RAC-alpha serine/threonine-protein kinase (Homo sapiens) (P31749 whole entry): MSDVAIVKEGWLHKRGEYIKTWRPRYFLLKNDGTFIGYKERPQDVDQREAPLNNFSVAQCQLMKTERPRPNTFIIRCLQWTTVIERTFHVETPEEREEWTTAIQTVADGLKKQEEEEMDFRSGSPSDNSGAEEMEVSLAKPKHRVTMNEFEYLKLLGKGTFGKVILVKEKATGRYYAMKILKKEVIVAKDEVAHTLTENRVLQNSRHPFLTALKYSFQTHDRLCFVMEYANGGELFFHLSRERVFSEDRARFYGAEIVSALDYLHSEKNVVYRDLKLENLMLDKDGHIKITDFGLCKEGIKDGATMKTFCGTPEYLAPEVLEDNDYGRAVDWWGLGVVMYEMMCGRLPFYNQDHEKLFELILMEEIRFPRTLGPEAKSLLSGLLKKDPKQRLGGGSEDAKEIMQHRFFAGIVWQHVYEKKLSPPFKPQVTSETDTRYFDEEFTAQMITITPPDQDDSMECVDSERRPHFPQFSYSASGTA

[26] = biological target: Ephrin type-B receptor 4 (Homo sapiens) (UniProt P54760); test: Inhibition of human recombinant EPHB4 expressed in insect cells using Ulight-TK peptide as substrate assessed as residual activity at 1 uM after 90 mins relative to staurosporine; in short: as §2
[27] = biological target: Serine/threonine-protein kinase PAK 4 (Homo sapiens) (UniProt O96013); test: Inhibition of human recombinant PAK4 expressed in insect cells using Ulight-RRRSLLE as substrate assessed as residual activity at 1 uM after 30 mins relative to staurosporine; in short: as §2
H4 [28] = test: Cytotoxicity against human H4 cells at 80 uM; type: cell-based; conditions: h4, 80 µM; in short: as §1
H4 [29] = test: Cytotoxicity against human H4 cells at 160 uM; type: cell-based; conditions: h4, 160 µM; in short: as §1
H4 [30] = test: Cytotoxicity against human H4 cells at 20 uM; type: cell-based; conditions: h4, 20 µM; in short: as §1

COc1cc(OCCN(C)C)ccc1/C=C1\C(=O)Nc2ccc(Cl)cc21
Activity (H4 [1]): Non-toxic | IC50 (Gamma-secretase): 10 µM

N#Cc1ccc(COc2ccc(/C=C3\C(=O)Nc4ccc(Cl)cc43)cc2)cc1
Activity (H4 [1]): Non-toxic | IC50 (Gamma-secretase): 27.3 µM

O=C1Nc2ccc(Cl)cc2/C1=C/c1ccc(O)cc1
Activity (H4 [1]): Non-toxic | IC50 (Gamma-secretase): 47.6 µM

N#Cc1cccc(COc2ccc(/C=C3\C(=O)Nc4ccc(Cl)cc43)cc2)c1
Activity (H4 [1]): Non-toxic | IC50 (Gamma-secretase): > 40 µM

Cc1cn(-c2ccc(Oc3ccc(/C=C4\C(=O)Nc5ccc(Cl)cc54)cc3)cc2)cn1
Activity (H4 [2]): Toxic | IC50 (Gamma-secretase): 5.4 µM

CCN(CC)CCOc1ccc(/C=C2\C(=O)Nc3ccc(Cl)cc32)cc1
Activity [3]: 93.5% | Activity [4]: 99.4% | Activity [5]: 97.2% | Activity [6]: 101% | Activity [7]: 104% | Activity [8]: 102% | Activity [9]: 14.7% | Activity [10]: 95.8% | IC50 (Gamma-secretase): 17.7 µM | Activity [11]: 100% | Activity (Homo sapiens): 98.7% | Activity [12]: 107% | Activity [13]: 99.6% | Activity [14]: 67.3% | Activity [15]: 101% | Activity [16]: 97% | Activity [17]: 100% | Ratio IC50 (H4 [18]): 1000 | Activity (Danio rerio): Toxic | Activity [19]: 107% | Activity [20]: 96% | Activity [21]: 104% | Activity [22]: 92.9% | Activity [23]: 104% | Activity [24]: 99.6% | Activity [25]: 101% | Activity [26]: 102% | Activity [27]: 101%

COc1ccc(/C=C2\C(=O)Nc3ccc(Cl)cc32)cc1
Activity (H4 [1]): Non-toxic | IC50 (Gamma-secretase): > 40 µM

CCN(CC)CCOc1ccc(/C=C2\C(=O)Nc3ccc(Cl)cc32)cc1OC
Activity (H4 [1]): Toxic | IC50 (Gamma-secretase): 11.5 µM

O=C1Nc2ccc(Cl)cc2/C1=C/c1ccc(OCCCCl)cc1
Activity (H4 [1]): Toxic | IC50 (Gamma-secretase): 4.7 µM

COc1cc(/C=C2\C(=O)Nc3ccc(Cl)cc32)ccc1-n1cnc(C)c1
IC50 (Gamma-secretase): 6.7 µM | Activity (H4 [28]): Toxic

Cn1c2ccccc2c2cc(/C=C3\C(=O)Nc4ccc(Cl)cc43)ccc21
IC50 (Gamma-secretase): 19.8 µM | Activity (H4 [28]): Non-toxic

N#CCCCOc1ccc(/C=C2\C(=O)Nc3ccc(Cl)cc32)cc1
Activity (H4 [1]): Toxic | IC50 (Gamma-secretase): > 40 µM

COc1cc(/C=C2\C(=O)Nc3ccc(Cl)cc32)ccc1OCCCC#N
Activity (H4 [29]): Non-toxic | IC50 (Gamma-secretase): > 160 µM

CN(C)CCOc1ccc(/C=C2\C(=O)Nc3ccc(Cl)cc32)cc1
Activity (H4 [1]): Non-toxic | IC50 (Gamma-secretase): 7.6 µM

O=C1Nc2ccc(Cl)cc2/C1=C/c1cc(Br)c(O)c(Br)c1
Activity (H4 [1]): Non-toxic | IC50 (Gamma-secretase): 15 µM

O=C1Nc2ccc(Cl)cc2/C1=C/c1ccc(OCCCc2nnn[nH]2)cc1
Activity (H4 [1]): Toxic | IC50 (Gamma-secretase): 17.7 µM

O=C1Nc2ccc(Cl)cc2/C1=C/c1ccc(OCCN2CCOCC2)cc1
Activity (H4 [1]): Non-toxic | IC50 (Gamma-secretase): 11.3 µM

CCCCOc1ccc(/C=C2\C(=O)Nc3ccc(Cl)cc32)cc1
Activity (H4 [1]): Non-toxic | IC50 (Gamma-secretase): > 40 µM

COc1cc(/C=C2\C(=O)Nc3ccc(Cl)cc32)ccc1OCCN(C)C
Activity (H4 [1]): Toxic | IC50 (Gamma-secretase): 11.5 µM

COc1cc(/C=C2\C(=O)Nc3ccc(Cl)cc32)ccc1S(C)(=O)=O
IC50 (Gamma-secretase): 7.3 µM | Activity (H4 [30]): Toxic

COC(=O)c1ccc(COc2ccc(/C=C3\C(=O)Nc4ccc(Cl)cc43)cc2)cc1
Activity (H4 [1]): Non-toxic | IC50 (Gamma-secretase): 38.8 µM

CN(C)c1ccc(/N=N/c2ccc(/C=C3\C(=O)Nc4ccccc43)cc2)cc1
IC50 (Gamma-secretase): > 80 µM | Activity (H4 [28]): Non-toxic

Cn1c2ccccc2c2cc(/C=C3\C(=O)Nc4ccccc43)ccc21
IC50 (Gamma-secretase): 27.6 µM | Activity (H4 [28]): Toxic
